Data as given in article PMC3947091 (Molecular imaging and biology : MIB : the official …, 2014).
* marks the point of attachment. DOTA = O=C(O)CN1CCN(CC(=O)O)CCN(CC(=O)*)CCN(CC(=O)O)CC1; Cy5.5 = Cy5.5 near-infrared fluorescence dye

Tests used:
glioblastomas = conditions: 90 of 139 patients; white light comparison 47 (36 %) of 131 patients; cited from earlier work
U251-Luc tumors [1] = assay: NIR optical imaging, orthotopic U251-Luc tumors; assay type: in vivo, nude mice; conditions: 24 h after tail vein injection, 10 μg
Method in brief: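 Orthotopic xenograft made with 3×10⁶ U251-Luc cells stereotaxically implanted in male nude mice (8–10 weeks; 3 mm deep, 1 mm right, 2.5 mm behind bregma). Bioluminescence check on day 10. Tail-vein injection of 10 μg Cy5.5-labeled probe (n=12). NIR imaging at 1, 4 and 24 h (ex 675 nm/30 nm bandwidth, em 695–770 nm); tissues analyzed ex vivo at 24 h. Manual ROI, photons/s/cm².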

U87-Luc tumors [2] = assay type: in vivo, nude mice; conditions: 10 μg
Method in brief: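 Male nude mice (8–10 weeks) had 1×10⁶ U87-Luc cells implanted stereotaxically (3 mm deep, 1 mm right, 2.5 mm behind bregma). Tumor take was checked by bioluminescence on day 10 (iv d-luciferin 4 mg/kg). Cy5.5-labeled test probe or scrambled control, 10 μg, given by tail vein. NIR imaging at 1, 4 and 24 h (ex 675 nm, em 695–770 nm). Mice killed at each time point (n=4); organs weighed and imaged ex vivo. Manual ROI, photons/s/cm².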

U251-Luc tumors [3] = assay: μPET/CT imaging with blocking experiment, orthotopic U251-Luc tumors; assay type: in vivo, nude mice
Method in brief: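 In orthotopic U251-Luc nude mice (n=3), ⁶⁴Cu-labeled probe (7.4 MBq, 0.5–1.0 μg) was given by tail vein, alone or with 50 μg/mouse of unlabeled probe for blocking. μPET/CT at 1 and 24 h. ROIs drawn on tumor, normal brain and a standard holding 1% of the injected dose. Tumor/normal-brain voxel intensity ratio taken from 3D ROIs, reported with SD; Student t test.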

[4] = system: U87-Luc tumors (EphB4, CD31 staining); assay: Fluorescence microscopy of excised brain sections, U87-Luc tumors; assay type: in vivo, nude mice; conditions: EphB4 expression only in tumor microvessels
Method in brief: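 Brains with implanted tumor excised from probe-injected nude mice after μPET/CT, snap-frozen, cut at 4 μm. Sections fixed in 4% paraformaldehyde 20 min RT, blocked in 10% goat serum 30 min, and incubated overnight at 4 °C with rabbit anti-human EphB4 (1:100) and rat anti-mouse CD31 (1:50). Alexa 488/594 secondaries (1:500), DAPI counterstain, fluorescence microscopy.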

U87-Luc tumors [5] = assay: μPET/CT imaging, orthotopic U87-Luc tumors; assay type: in vivo, nude mice; conditions: 1 and 24 h after tail vein injection, 7.4 MBq
Method in brief: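 Orthotopic U87-Luc nude mice (n=4; 1×10⁶ cells implanted stereotaxically) received ⁶⁴Cu-labeled probe, 7.4 MBq (200 μCi, 0.5–1.0 μg), by tail vein. μPET/CT imaging at 1 and 24 h. Mean activities computed within ROIs drawn on tumor and normal brain, with a 1%-injected-dose standard placed beside the animal.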

For `NCC(=O)CCC(=O)O` [5-aminolevulinic acid], the “Patients with completely resected glioblastoma” value (glioblastomas) is given as 65%.

For “Cy5.5-TNYL-RAWK-DOTA: TNYL-RAW with Cy5.5 at the N-terminus and DOTA at the C-terminus ({Cy5.5}-TNYLFSPNGPIARAWK(DOTA)-NH2)”, the “Cy5.5 NIR fluorescence visualization of tumor in mouse brain” value (U251-Luc tumors [1]) was “clearly visualized”, the “Brain tumor uptake clearly shown in NIR fluorescence imaging” value (U87-Luc tumors [2]; U87-Luc tumors, 1, 4 and 24 h after intravenous injection) was “clearly shown” and the “Cy5.5 NIR fluorescence visualization of tumor in mouse brain” value (U87-Luc tumors [2]; U87-Luc, 24 h after tail vein injection) was “clearly visualized”.

With “Cy5.5-TNYL-RAWK-^64Cu-DOTA: ^64Cu-labeled Cy5.5-TNYL-RAWK-DOTA, dual-labeled PET/optical probe ({Cy5.5}-TNYLFSPNGPIARAWK(DOTA)-NH2; also: DOTA holds 64Cu)” the “μPET/CT visualization of tumors, with cold peptide” value (U251-Luc tumors [3]; 1 and 24 h, coinjected cold Cy5.5-TNYL-RAWK-DOTA 50 μg/mouse) was “barely discernible”, the “μPET/CT visualization of tumors, absence of cold peptide” value (U251-Luc tumors [3]; 1 and 24 h after radiotracer injection, 7.4 MBq) was “clearly visualized” and the “Binding site in tumor sections (Cy5.5 signal colocalization)” value [4] was “bound only to the tumor microvessels”. The “μPET/CT visualization of tumors” value (U87-Luc tumors [5]) was “clearly visualized”.
